We go through 36 sequences from the EternaBench riboswitch data.

For this data set, the system named is MS2 coat protein. Put plainly: apparent Kd, MS2 coat protein; higher = weaker binding; RNA-MaP array; FMN 200 µM where present. In a few lines:
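Binding was read on Illumina sequencing-chip clusters where stalled E. coli RNA polymerase had transcribed each design. A titration of SNAP-549-labelled MS2 coat protein began at 0.7 or 1.5 nM and doubled to 3 µM, once without ligand and once with constant ligand, in 100 mM Tris-HCl pH 7.5, 80 mM KCl, 4 mM MgCl2, BSA, DTT, yeast tRNA and Tween-20. The apparent Kd is the median of filtered per-cluster binding-curve fits, based on green signal normalised to red-channel RNA signal and control-cluster median Fmax.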

Setting [1] is: designed as: OFF switch for flavin mononucleotide, no ligand.
Setting [2] is: ligand present: flavin mononucleotide, designed as: OFF switch for flavin mononucleotide.
Setting [3] is: designed as: ON switch for flavin mononucleotide, no ligand.
Where [4] appears, read: ligand present: flavin mononucleotide, designed as: ON switch for flavin mononucleotide.

Broadly, the apparent Kd is a dissociation constant that holds for the conditions of the assay. With “GUAGAGUAAGGAUAUUGUGAAUAGGAUAGAAUGGUUAGAAACAAGAAGGUACAUGAGGAUCACCCAUGUAAUGU”, the “apparent Kd” value runs as follows: under setting [1], 22.1 nM; under setting [2], 19.8 nM.
The matching figures for “GGUUCACGAGGAUAUCGAUUUUAGUACAUGAGGAUCACCCAUGUUGUCCAGGUUUCGAUUCGAGAAGGCGUGAACC”: 22.8 nM and 22.5 nM.
Take “AAAAGACAUGAGGAUCACCCAUGUCAAGACGUGGGAGGAUAUGCAUGGAAAACAUGCUGUGCAGAAGGCCCGUGUC”: the “apparent Kd” value runs as follows: under setting [3], 25.6 nM; under setting [4], 17.9 nM.
Take “AUGUUGCGAGGAUAUAUUUACUGGUUGUUGUUUGGUUGGGAACAUGAGGAUCACCCAUGUAGAAGGUGCAUAAC”: the “apparent Kd” value by setting is: under setting [1], 54.5 nM; under setting [2], 49.9 nM.
Consider “UGUGUGUGGGCAGGAUAUGCAUGAAUAUGUAUGAUGUAGUGUGAUGUAACAUGAGGAUCACCCAUGUAGAAGGGCCGGUGUGUG”, for which the “apparent Kd” value is, setting by setting: under setting [1], 99.3 nM; under setting [2], 116 nM.
Regarding “UCAUCAACGGGCGGGUCGGUUGGACAUGAGGAUCACCCAUGUAGAAGGACCGGUGGACUCCGGCGGUAGGAUAUACAUAUGGUG”, the “apparent Kd” value is, setting by setting: under setting [1], 29.2 nM; under setting [2], 36.7 nM.
In the case of “UUGGACGUCCUAGGAUAUGUAGGAUAUUCCUACAUGAGGAUCACCCAUGUUGACAUGGAAGAAGGACAGAAGGACGAUGUCCAU”, the “apparent Kd” value runs as follows: under setting [3], 551 nM; under setting [4], 71.3 nM.
“CUAUACAUAUCAGGAUAUCAUCGCGUGGAUUAACCCUGUGAUUACAUGAGGAUCACCCAUGUGCUUGAGAAGGGAUUACUAUUU”: the “apparent Kd” value under setting [1] was 33.7 nM and the “apparent Kd” value under setting [2] worked out at 152 nM.
For the sequence “GGGCCCGGAGGAUAUACAAUGGGCUCGGGAAACUGGGUCUUACAUGAGGAUCACCCAUGUAGAAGGCCGGGCCC”, the “apparent Kd” value worked out at 18.9 nM under setting [1] and 23.4 nM under setting [2].
On the same counts, the results for “UAAAAGCUAGGAUAUACAUGAGGAUCACCCAUGUCACGGGUGCCACACCGAAAGGUGCGUAGAAGGAGCCCAAA” are 38.6 nM and 103 nM.
“CGCUACGUUUCGUAGCAGUGUCAUCGAGAAGGCCCUGACAUGAGGAUCACCCAUGUUGUUACAUGGGAGGAUAUCGAUGAUACG”: the “apparent Kd” value is, setting by setting: under setting [3], 13 nM; under setting [4], 5.4 nM.
With “ACAAGAGCGGAAGGAUAUUUUACAUGAGGAUCACCCAUGUAAUAAAUGAGGAUCACGGAUGUAGUAAAGAAGGUCCGGAUAAGA”, the “apparent Kd” value by setting is: under setting [1], 26.1 nM; under setting [2], 32.8 nM.
Regarding “GGAAAUCAUGUAGGAUAUGCAUGGCGAAGCUACGCAGAAGGACAUGAGGAUCACCCAUGUUAAAGCUACCGAGUUCGGUGGCAA”, the “apparent Kd” value by setting is: under setting [1], 180 nM; under setting [2], 148 nM.
With “GGAUAGGACAGAGGAUAUACAGAUAGGAUCUACUAUCAAACAGUCCUGACAUGAGGAUCACCCAUGUAGAAGGCUGUCCUAUCG”, the “apparent Kd” value reads like this: under setting [1], 21.9 nM; under setting [2], 107 nM.
For “AAUCCACAUGAGGAUCACCCAUGUCAGGAUAUCGCGCGCGCGGUUUCGGUCGCGCGCGCGAGAAGGGACGGCUG”, the “apparent Kd” value is, setting by setting: under setting [1], 28.8 nM; under setting [2], 51.7 nM.
Take “GGGAUGUCAGGAUAUCCAAAAGUCUGCCAAUACAGCAGACAGGAGAAGGGACAUGAGGAUCACCCAUGUAAAGA”: the “apparent Kd” value runs as follows: under setting [1], 39.5 nM; under setting [2], 107 nM.
Consider “UUUGGGUGGCUGGAGGAUAUUCUUGUGGUUACAUGAGGAUCACCCAUGUGUCGCGCGGUACGCGAGGAGAAGGCUGGCGGCCGUU”, for which the “apparent Kd” value under setting [3] turned out to be 327 nM and the “apparent Kd” value under setting [4] was 56.2 nM.
Take “GAUUGACAUGAGGAUCACCCAUGUGAGGAUAUCGGCCGGACCUUGUUAGCUUCCACCGCGAGAAGGCACAUCGG”: the “apparent Kd” value is, setting by setting: under setting [1], 19.7 nM; under setting [2], 21.3 nM.
On the same counts, the results for “GUCGGGUCUCACGCGUCGGUCCACAUGAGGAUCACCCAUGUCAAGGAUAUAGCGUCUUCCGGGCGUUAGAAGGUGGCCAUUGGU” are 26.6 nM and 61 nM.
With “AGUCAGAGCAGAGGAUAUAUACAUGAGGAUCACCCAUGUGACUGACUAUGCUAGAAAUAGUAUGUAUAGAAGGCUGCUCUGACA”, the “apparent Kd” value under setting [1] was found to be 188 nM and the “apparent Kd” value under setting [2] came to 466 nM.
Regarding “AAUAAUUAUUAAGGAUAUGGGUUGAUAACAUGAGGAUCACCCAUGUUAAAUAAGCCGAGAGGCUACUAGAAGGAUAUAUAUAUU”, the “apparent Kd” value by setting is: under setting [3], 1050 nM; under setting [4], 435 nM.
For “AAAGUUGGUAGGCCCUCGGAACAUGAGGAUCACCCAUGUAAGGAGGAUAUGCCCGGUACCCGCUGGCAGAAGGCCUUAUAAGAC”, the “apparent Kd” value by setting is: under setting [1], 6.74 nM; under setting [2], 42.5 nM.
The matching figures for “AAAGGCCGAGGAUAUACAUGAGGAUCACCCAUGUGGACUCUGCAGAAUUGAUACCUUGGUAGAAGGUGGACCGG”: 23 nM and 18.4 nM.
For “AAAAGACAUGAGGAUCACCCAUGUAAAGACGUGGGAGGAUAUGUAUGGAAACCAGACUGUACAGAAGGCCUUUGUC”, the “apparent Kd” value under setting [3] is 161 nM and the “apparent Kd” value under setting [4] is 52.4 nM.
On to “UUCGUGCAGCUUAGCUGUACGCGUACAUGAGGAUCACCCAUGUAGGAUAUGGUAGGCAAAGCUUACUAGAAGGAUAUAGUGAUC”, for which the “apparent Kd” value under setting [1] is 129 nM and the “apparent Kd” value under setting [2] was determined as 144 nM.
With “AUAAUUUUAUAUAUCAUUUUAAUCAGAAGGCAUAACAUGAGGAUCACCCAUGUAUAUUAUUGUUAUGAGGAUAUGAUUUGGUUA”, the “apparent Kd” value by setting is: under setting [1], 19.1 nM; under setting [2], 78.3 nM.
As to “CGUUCAGAGAACGAUACGAAUGGACAUGAGGAUCACCCAUGUAGAAGGACAGGAGAAUAACGACUGUAGGAUAUACAUUUAGUG”, the “apparent Kd” value came to 41.3 nM under setting [1] and 76 nM under setting [2].
As for “GCUUGUGAAGGAUAUACUGGAGGAGUGCGAUAGAAGCACGAACAUGAGGAUCACCCAUGUAGAAGGUCAGGCGU”, the “apparent Kd” value came out at 24.4 nM under setting [1] and 29.1 nM under setting [2].
On the same counts, the results for “AGAUCCGCAGGAUAUGUCAAUUUACACAUGAGGAUCACCCAUGUGCCUUGUGUCAGCUUGAUAGAAGGGCGGACUA” are 330 nM and 575 nM.
“UGGUACAUCGGAGGAUAUCAUGUGAUAACAUGAGGAUCACCCAUGUCGAUGGAGACAUCGGAGAUUGAGAAGGCCGAUGUACCU”: the “apparent Kd” value came out at 801 nM under setting [3] and 84.2 nM under setting [4].
In the case of “UAUAACUUACAGAAGGGUAUUGUGGUGCAUUAUUAGUAGGAAAUACUAUACAGGAUAUGUAAUACAUGAGGAUCACCCAUGUUC”, the “apparent Kd” value was 22.3 nM under setting [3] and 14.9 nM under setting [4].
On to “ACAUGAGGAUCACCCAUGUUAUCUGGGACUUCAAUUAUUUCUAGAAGGCUGUUUACUUGUUAGUCAGAGGAUAUAGAAUUAAAU”, for which the “apparent Kd” value amounted to 31.1 nM under setting [1] and 32.3 nM under setting [2].
Turning to “CUUUUGUCAGGAUAUGAGUAGUAGAACAAUAGUACUACUACUCAGAAGGGACAUGAGGAUCACCCAUGUUCCUC”, the “apparent Kd” value is, setting by setting: under setting [1], 16.6 nM; under setting [2], 50.5 nM.
Turning to “AAUUAUUUACAGAAGGAGUAAGAUUAUGUAUUACUAGGAUAUGUUCACAUGAGGAUCACCCAUGUACUAGUAGGUUUUUUAUGU”, the “apparent Kd” value is 6.96 nM under setting [1] and 7.66 nM under setting [2].
Turning to “AGUGUCAUCGAGAAGGCCUCAUGACAUGAGGAUCACCCAUGUUAGCAUGGGAGGAUAUCGAUGAUACAGCUACGUUUCGUAGCA”, the “apparent Kd” value is, setting by setting: under setting [3], 170 nM; under setting [4], 51.4 nM.
For the sequence “CAGGUAGCUACAGGAUAUACACGUCUGGAUAAACCAGACGAAUACCUUACAUGAGGAUCACCCAUGUAGAAGGGUAGCUGCCUG”, the “apparent Kd” value under setting [1] amounted to 16.9 nM and the “apparent Kd” value under setting [2] is 19.8 nM.
